Measured values reported in ChEMBL document CHEMBL1122443, “Synthesis and antitumor evaluation of selected 5,6-disubstituted 1(2)H-indazole-4,7-diones” (1983).
Calls of active or inactive are those of the source. No cut-off for these calls is given here.

Key:
Mus musculus [1] = test: Antitumor activity in CF1 mice bearing Ehrlich ascites carcinoma measured as percentage inhibition at 5 mg/kg; assay type: functional
Summary of the method: (§1)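 Ehrlich ascites model in male CF1 mice (22–25 g): 2 × 10⁶ cells ip on day 0, ip dosing days 1–8, kill on day 9. Percent inhibition = 100 − [(treated volume × treated ascrit)/(control volume × control ascrit)]. Greater than 80% was taken as significant. Vehicle was 0.05% Tween 80, alone or with 5% absolute EtOH. 6-Mercaptopurine was the positive control.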

Mus musculus [2] = test: Antitumor activity in CF1 mice bearing Ehrlich ascites carcinoma measured as percentage inhibition at 1 mg/kg; IA means inactive; assay type: functional, organism-based; parameters: dose 1 mg/kg; summary of the method: as §1
Mus musculus [3] = test: Antitumor activity in 6 CF1 mice bearing Ehrlich ascites carcinoma measured as survivors on day 9 at 3 mg/kg; 6/6; assay type: functional
Mus musculus [4] = test: Antitumor activity in CF1 mice bearing Ehrlich ascites carcinoma measured as ascites volume at 8 mg/kg; assay type: functional
Summary of the method: (§2)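 Male CF1 mice (22–25 g) received 2 × 10⁶ Ehrlich carcinoma cells ip on day 0. Dosing was ip daily on days 1–8, with sacrifice on day 9. Ascites fluid volume per mouse and ascrit (packed cell volume) were measured for each group. Vehicle was 0.05% Tween 80, or 5% absolute EtOH in 0.05% Tween 80, used for both compound and control. 6-Mercaptopurine was the positive control.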

Mus musculus [5] = test: Antitumor activity in CF1 mice bearing Ehrlich ascites carcinoma measured as ascites volume at 3 mg/kg; assay type: functional; summary of the method: as §2
Mus musculus [6] = test: Antitumor activity in 6 CF1 mice bearing Ehrlich ascites carcinoma measured as survivors on day 9 at 8 mg/kg; 5/6; assay type: functional
Mus musculus [7] = test: Antitumor activity in CF1 mice bearing Ehrlich ascites carcinoma measured as percent ascrit packed cell volume at 1 mg/kg; assay type: functional
Summary of the method: (§3)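 CF1 male mice (22–25 g) were inoculated ip with 2 × 10⁶ Ehrlich cells on day 0 and treated ip on days 1–8 in 0.05% Tween 80 or 5% EtOH/0.05% Tween 80 vehicle. On day 9 the mice were sacrificed, and the ascrit (packed cell volume) of the ascites fluid was determined.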

Mus musculus [8] = test: Antitumor activity in 6 CF1 mice bearing Ehrlich ascites carcinoma measured as survivors on day 9 at 5 mg/kg; 6/6; assay type: functional
Mus musculus [9] = test: Antitumor activity in CF1 mice bearing Ehrlich ascites carcinoma measured as percentage inhibition at 3 mg/kg; IA means inactive; assay type: functional, organism-based; parameters: dose 3 mg/kg; summary of the method: as §1
Mus musculus [10] = test: (§4) Antitumor activity in CF1 mice bearing Ehrlich ascites carcinoma measured as percentage inhibition at 8 mg/kg; assay type: functional; summary of the method: as §1
Mus musculus [11] = test: Antitumor activity in CF1 mice bearing Ehrlich ascites carcinoma measured as ascites volume at 5 mg/kg; assay type: functional; summary of the method: as §2
Mus musculus [12] = test: Antitumor activity in 6 CF1 mice bearing Ehrlich ascites carcinoma measured as survivors on day 9 at 1 mg/kg; 6/6; assay type: functional
Mus musculus [13] = test: Antitumor activity in CF1 mice bearing Ehrlich ascites carcinoma measured as percent ascrit packed cell volume at 8 mg/kg; assay type: functional; summary of the method: as §2
Mus musculus [14] = test: (§5) Antitumor activity in CF1 mice bearing Ehrlich ascites carcinoma measured as percent ascrit packed cell volume at 3 mg/kg; assay type: functional; summary of the method: as §2
Mus musculus [15] = test: Antitumor activity in CF1 mice bearing Ehrlich ascites carcinoma measured as ascites volume at 1 mg/kg; assay type: functional
Summary of the method: (§6)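 Ehrlich ascites cells (2 × 10⁶) were implanted ip in male CF1 mice (22–25 g) on day 0. Dosing was ip on days 1–8 in 0.05% Tween 80 or 5% EtOH/0.05% Tween 80, with vehicle controls. Mice were killed on day 9, and ascites fluid volume per mouse was measured.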

Mus musculus [16] = test: Antitumor activity in CF1 mice bearing Ehrlich ascites carcinoma measured as percent ascrit packed cell volume at 5 mg/kg; assay type: functional; summary of the method: as §2
Mus musculus [17] = test: as §5; assay type: functional; summary of the method: as §3; remark: listed apart in the source
Mus musculus [18] = test: Antitumor activity in CF1 mice bearing Ehrlich ascites carcinoma measured as percentage inhibition at 3 mg/kg; assay type: functional; summary of the method: as §1
Mus musculus [19] = test: Antitumor activity in 6 CF1 mice bearing Ehrlich ascites carcinoma measured as survivors on day 9 at 5 mg/kg; 5/6; assay type: functional
Mus musculus [20] = test: Antitumor activity in CF1 mice bearing Ehrlich ascites carcinoma measured as survivors on day 9 at 8 mg/kg; 6/6; assay type: functional
Summary of the method: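 Male CF1 mice (22–25 g) were given 2 × 10⁶ Ehrlich carcinoma cells ip on day 0. Compounds were dosed ip on days 1–8 in 0.05% Tween 80 or in 5% absolute EtOH in 0.05% Tween 80, with vehicle-treated controls. Mice were killed on day 9, and ascites volume and ascrit (packed cell volume) were measured per mouse.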

Mus musculus [21] = test: Antitumor activity in CF1 mice bearing Ehrlich ascites carcinoma measured as survivors on day 9 at 1 mg/kg; 6/6; assay type: functional
Mus musculus [22] = test: Antitumor activity in CF1 mice bearing Ehrlich ascites carcinoma measured as survivors on day 9 at 5 mg/kg; 6/6; assay type: functional
Mus musculus [23] = test: Average days survived for treated / average days survived for control at 1 (mg/kg); 10/9.2; assay type: functional
Mus musculus [24] = test: Antitumor activity in CF1 mice bearing Ehrlich ascites carcinoma measured as percent ascrit packed cell volume at 10 mg/kg; assay type: functional; summary of the method: as §3
Mus musculus [25] = test: Antitumor activity in CF1 mice bearing Ehrlich ascites carcinoma measured as survivors on day 9 at 10 mg/kg; 6/6; assay type: functional
Mus musculus [26] = test: Antitumor activity in CF1 mice bearing Ehrlich ascites carcinoma measured as percentage inhibition at 10 mg/kg; IA= inactive; assay type: functional, organism-based; parameters: dose 10 mg/kg
Summary of the method: (§7)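 In the Ehrlich ascites model, male CF1 mice (22–25 g) received 2 × 10⁶ cells ip on day 0 and compound ip on days 1–8, with a vehicle of 0.05% Tween 80 ± 5% EtOH. Ascites volume and ascrit were taken on day 9. % inhibition = 100 − [(vol × ascrit, treated)/(vol × ascrit, control)], with >80% taken as significant.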

Mus musculus [27] = test: Antitumor activity in CF1 mice bearing Ehrlich ascites carcinoma measured as ascites volume at 10 mg/kg; assay type: functional; summary of the method: as §6
Mus musculus [28] = test: Antitumor activity in CF1 mice bearing Ehrlich ascites carcinoma measured as percentage inhibition at 1 mg/kg; IA= inactive; assay type: functional, organism-based; parameters: dose 1 mg/kg; summary of the method: as §7
Mus musculus [29] = test: Anti tumor activity in mice bearing lymphocytic leukemia P-388 at 1 mg/kg; assay type: functional
Summary of the method: (§8)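 Male BDF1 mice (20–23 g) were inoculated ip with 1 × 10⁶ P-388 leukemia cells on day 0. Compound was given ip once daily on days 1–14 in 0.05% Tween 80 vehicle, with a vehicle control group and 5-fluorouracil as positive control. Activity was scored as % T/C, average days survived treated/control, with >125% taken as significant.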

Mus musculus [30] = test: as §4; assay type: functional; summary of the method: as §7; remark: listed apart in the source
Mus musculus [31] = test: Average days survived for treated / average days survived for control at 25 (mg/kg); 17.6/9.5; assay type: functional
Mus musculus [32] = test: Anti tumor activity in mice bearing lymphocytic leukemia P-388 at 25 mg/kg; assay type: functional; summary of the method: as §8
Mus musculus [33] = test: Antitumor activity in CF1 mice bearing Ehrlich ascites carcinoma measured as percentage inhibition at 1 mg/kg; assay type: functional; summary of the method: as §7
Mus musculus [34] = test: Antitumor activity in CF1 mice bearing Ehrlich ascites carcinoma measured as survivors on day 9 at 5 mg/kg; 5/5; assay type: functional
Mus musculus [35] = test: Antitumor activity in CF1 mice bearing Ehrlich ascites carcinoma measured as survivors on day 9 at 10 mg/kg; 5/6; assay type: functional
Mus musculus [36] = test: Antitumor activity in CF1 mice bearing Ehrlich ascites carcinoma measured as survivors on day 9 at 1 mg/kg; 5/6; assay type: functional
Mus musculus [37] = test: Average days survived for treated / average days survived for control at 1 (mg/kg); 9.4/9.2; assay type: functional

Row | SMILES | inhibition in vivo at 5 mg/kg (Mus musculus [1]) [%] | Survivors (Mus musculus [3]) | ascites volume (Mus musculus [4]) [ml mouse-1] | ascites volume (Mus musculus [5]) [ml mouse-1] | Survivors (Mus musculus [6]) | packed cell volume (Mus musculus [7]) [%] | inhibition in vivo at 8 mg/kg (Mus musculus [10]) [%] | ascites volume (Mus musculus [11]) [ml mouse-1] | packed cell volume (Mus musculus [13]) [%] | ascites volume (Mus musculus [15]) [ml mouse-1] | packed cell volume (Mus musculus [16]) [%] | packed cell volume (Mus musculus [24]) [%] | inhibition (Mus musculus [26]) | ascites volume (Mus musculus [27]) [ml mouse-1] | T/C (Mus musculus [29]) [%] | further results
1 | CC(=O)NC1=C(Cl)C(=O)c2[nH]ncc2C1=O | 83.2 | 6 | 1.8 | 3.6 | 5 | 40 | 46.9 | 0.33 | 30.8 | 3.6 | 20.2 |  |  |  |  | inhibition (Mus musculus [2]): inactive; Survivors (Mus musculus [8]): 6; inhibition (Mus musculus [9]): inactive; Survivors (Mus musculus [12]): 6; packed cell volume (Mus musculus [14]): 38.1%
2 | CC(=O)NC1=C(Cl)C(=O)c2c(cnn2C)C1=O | 90 | 6 | 0.62 | 1.7 | 5 |  | 61.7 | 0.56 | 37.9 |  | 29 |  |  |  |  | packed cell volume (Mus musculus [17]): 20%; inhibition in vivo at 3 mg/kg (Mus musculus [18]): 67.8%; Survivors (Mus musculus [19]): 5
3 | COC1=C(N2CC2)C(=O)c2cnn(C)c2C1=O | 39.4 |  | 0.32 |  |  | 39.8 |  | 0.7 | 36.2 | 4.2 | 34.6 | 30.7 | inactive | 2.2 | 109 | Survivors (Mus musculus [20]): 6; Survivors (Mus musculus [21]): 6; Survivors (Mus musculus [22]): 6; Average survival (days) (Mus musculus [23]): 10; Survivors (Mus musculus [25]): 6; inhibition (Mus musculus [28]): inactive; inhibition in vivo at 8 mg/kg (Mus musculus [30]): 64.1%
4 | O=c1[nH]cc(F)c(=O)[nH]1 [FLUOROURACIL] |  |  |  |  |  |  |  |  |  |  |  |  |  |  |  | Average survival (days) (Mus musculus [31]): 17.6; T/C (Mus musculus [32]): 186%
5 | CCCSC1=C(N2CC2)C(=O)c2cnn(C)c2C1=O | 78.5 |  |  |  |  | 37.2 |  | 0.88 |  | 0.26 | 37.8 | 39.4 | inactive | 1.5 | 102 | inhibition in vivo at 1 mg/kg (Mus musculus [33]): 74.1%; Survivors (Mus musculus [34]): 5; Survivors (Mus musculus [35]): 5; Survivors (Mus musculus [36]): 5; Average survival (days) (Mus musculus [37]): 9.4
